Measured values as given in ChEMBL document CHEMBL4270630.

Tests used:
Influenza A virus [1] = assay: Antiviral activity against Influenza A virus A/PR/8/34(H1N1) infected in MDCK cells assessed as reduction in virus-induced cytopathic effect after 3 days by microscopic method; assay type: functional, organism-based, A/Puerto Rico/8/1934(H1N1); conditions: Influenza A virus, A/Puerto Rico/8/1934(H1N1), MDCK, 72 h
Summary of the method: (§1)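 Semi-confluent MDCK cells were infected at an MOI of 0.0004 PFU/cell in Ultra-MDCK infection medium with 2 μg/mL TPCK-trypsin, together with compounds. After 3 days at 35 °C, CPE was scored by microscopy and confirmed by MTS formazan viability. EC50 is the concentration giving 50% inhibition of virus-induced CPE. Values are means of two to five independent tests.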

Influenza A virus [2] = assay: Antiviral activity against Influenza A virus A/PR/8/34(H1N1) infected in MDCK cells after 3 days by MTS assay; assay type: functional, organism-based, A/Puerto Rico/8/1934(H1N1); conditions: Influenza A virus, A/Puerto Rico/8/1934(H1N1), MDCK, 72 h; summary of the method: as §1
Influenza A virus [3] = assay: Antiviral activity against Influenza A virus A/Virginia/ATCC3/2009(H1N1pdm) infected in MDCK cells assessed as reduction in virus-induced cytopathic effect after 3 days by microscopic method; assay type: functional, organism-based, Influenza A virus (A/Virginia/03/2009(H1N1)); conditions: 72 h; summary of the method: as §1
Influenza A virus [4] = assay: Antiviral activity against Influenza A virus A/Virginia/ATCC3/2009(H1N1pdm) infected in MDCK cells after 3 days by MTS assay; assay type: functional, organism-based, Influenza A virus (A/Virginia/03/2009(H1N1)); conditions: 72 h; summary of the method: as §1
H3N2 subtype [5] = assay: Antiviral activity against Influenza A virus A/HK/7/87(H3N2) infected in MDCK cells assessed as reduction in virus-induced cytopathic effect after 3 days by microscopic method; assay type: functional, organism-based; conditions: A/Hong Kong/7/1987(H3N2), 72 h; summary of the method: as §1
H3N2 subtype [6] = assay: Antiviral activity against Influenza A virus A/HK/7/87(H3N2) infected in MDCK cells after 3 days by MTS assay; assay type: functional, organism-based; conditions: A/Hong Kong/7/1987(H3N2), 72 h; summary of the method: as §1
Influenza B virus [7] = assay: Antiviral activity against Influenza B virus B/Ned/537/05 infected in MDCK cells assessed as reduction in virus-induced cytopathic effect after 3 days by microscopic method; assay type: functional, organism-based; conditions: B/Ned/537/05, MDCK, 72 h
Summary of the method: (§2)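 Semi-confluent MDCK cells were infected at an MOI of 0.0004 PFU/cell in Ultra-MDCK infection medium with 2 μg/mL TPCK-trypsin, together with compounds. After 3 days at 35 °C, CPE was scored by microscopy and confirmed by MTS formazan viability. Values are means of two to five independent tests.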

Influenza B virus [8] = assay: Antiviral activity against Influenza B virus B/Ned/537/05 infected in MDCK cells after 3 days by MTS assay; assay type: functional, organism-based; conditions: B/Ned/537/05, MDCK, 72 h; summary of the method: as §2
MDCK = assay: Cytotoxicity against MDCK cells assessed as reduction in cell viability after 3 days by MTS assay; assay type: cell-based, Canis lupus familiaris; conditions: dog, mdck, 72 h
[9] = Cytotoxicity against MDCK cells assessed as alteration in cell morphology after 3 days by microscopic method; assay type: cell-based, Canis lupus familiaris; conditions: dog
Summary of the method: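 Mock-infected MDCK cells were treated with compounds in parallel with the antiviral assay, 3 days at 35 °C. MCC is the concentration causing minimal change in cell morphology by microscopy. CC50 is the 50% cytotoxic concentration by MTS formazan viability assay.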

Human coronavirus 229E [10] = assay: Antiviral activity against Human coronavirus 229E infected in HEL299 cells assessed as reduction in virus induced cytopathic effect after 5 days by microscopic method; assay type: functional, organism-based; conditions: HEL 299, 120 h
Summary of the method: (§3)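 Confluent HEL 299 cells in medium with 2% FCS were exposed to HCoV-229E (100 CCID50/well) together with compounds and held for 5 days at 35 °C. EC50 (CPE reduction) and MCC (minimal morphology change) were determined by microscopy. SI is MCC/EC50.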

[11] = Cytotoxicity against HEL299 cells assessed as changes in cell morphology after 5 days by microscopic method; assay type: cell-based, HEL 299; conditions: human; summary of the method: as §3
[12] = Selectivity index, ratio of MCC for HEL299 cells to EC50 for Human coronavirus 229E infected in HEL299 cells; assay type: toxicity, cell-based; conditions: read-out: Selectivity Index; summary of the method: as §3
Human coronavirus 229E [13] = assay: Antiviral activity against Human coronavirus 229E infected in human A549 cells assessed as reduction in virus RNA level after 3 days by qRT-PCR method; assay type: functional; conditions: A549, 72 h
Summary of the method: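 Confluent A549 cells were infected with HCoV-229E in 2% FCS medium with compounds present. The inoculum was removed at 1 h and compounds were kept on at 35 °C. Supernatants were harvested at day 3, lysed at 75 °C for 10 min, and viral genome copies counted by one-step qRT-PCR.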

[14] = Cytotoxicity against human A549 cells assessed as changes in cell morphology after 3 days by microscopic method; assay type: cell-based
Summary of the method: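 Mock-infected A549 cells were incubated with compounds for 3 days. MCC is the concentration causing minimal change in cell morphology by microscopy.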

[15] = Selectivity index, ratio of MCC for MDCK cells to EC50 for Influenza A virus A/PR/8/34(H1N1) infected in MDCK cells assessed as reduction in virus-induced cytopathic effect by microscopic method; assay type: toxicity, cell-based; conditions: dog, read-out: Selectivity Index
Summary of the method: (§4)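 Selectivity index is MCC divided by EC50. MCC comes from microscopy of mock-infected MDCK cells. EC50 comes from microscopic scoring of virus-induced CPE in MDCK cells infected at an MOI of 0.0004 PFU/cell with TPCK-trypsin. Both readings were taken after 3 days at 35 °C.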

[16] = Selectivity index, ratio of MCC for MDCK cells to EC50 for Influenza A virus A/Virginia/ATCC3/2009(H1N1pdm) infected in MDCK cells assessed as reduction in virus-induced cytopathic effect by microscopic method; assay type: toxicity, cell-based; conditions: dog, read-out: Selectivity Index; summary of the method: as §4
[17] = Selectivity index, ratio of MCC for MDCK cells to EC50 for Influenza A virus A/HK/7/87(H3N2) infected in MDCK cells assessed as reduction in virus-induced cytopathic effect by microscopic method; assay type: toxicity, cell-based; conditions: dog, read-out: Selectivity Index; summary of the method: as §4
[18] = Selectivity index, ratio of MCC for MDCK cells to EC50 for Influenza B virus B/Ned/537/05 infected in MDCK cells assessed as reduction in virus-induced cytopathic effect by microscopic method; assay type: toxicity, cell-based; conditions: dog, read-out: Selectivity Index; summary of the method: as §4
[19] = Selectivity index, ratio of MCC for MDCK cells to EC50 for Influenza B virus B/HK/05/72 infected in MDCK cells assessed as reduction in virus-induced cytopathic effect by microscopic method; assay type: toxicity, cell-based; conditions: dog, read-out: Selectivity Index; summary of the method: as §4

SMILES	EC50 (Influenza A virus [1]) [µM]	EC50 (Influenza A virus [2]) [µM]	EC50 (Influenza A virus [3]) [µM]	EC50 (Influenza A virus [4]) [µM]	EC50 (H3N2 subtype [5]) [µM]	EC50 (H3N2 subtype [6]) [µM]	EC50 (Influenza B virus [7]) [µM]	EC50 (Influenza B virus [8]) [µM]	CC50 (MDCK) [µM]	MCC at 72 h [9] [µM]	EC50 (Human coronavirus 229E [10]) [µM]	MCC at 120 h [11] [µM]	selectivity ratio [12]	EC90 (Human coronavirus 229E [13]) [µM]	EC99 (Human coronavirus 229E [13]) [µM]	MCC at 72 h [14] [µM]	also measured
CCCCCCS(=O)(=O)N[C@H]1C(=O)N[C@@H]2Cc3ccc(c(Cl)c3)Oc3cc4cc(c3O)Oc3ccc(cc3Cl)[C@@H](O[C@@H]3O[C@H](CO)[C@@H](O)[C@H](O)[C@H]3NC(C)=O)[C@H]3NC(=O)[C@H](NC(O)[C@@H]4NC(=O)[C@@H](NC2=O)c2cc(O)cc(c2)Oc2cc1ccc2O)c1ccc(O)c(c1)-c1c(O)cc(O)cc1[C@H](C(=O)O)NC3=O (stereo not given in full)	8.6	9.6	8.9	9.1	8.3	8.9	8.9	10.3	54	100	1.5	20	11				
CC(=O)N[C@H]1[C@H](O[C@@H]2c3ccc(c(Cl)c3)Oc3cc4cc(c3O)Oc3ccc(cc3Cl)C[C@H]3NC(=O)[C@H](NS(=O)(=O)c5ccc(C)cc5)c5ccc(O)c(c5)Oc5cc(O)cc(c5)[C@H](NC3=O)C(=O)N[C@H]4C(O)N[C@H]3C(=O)N[C@H]2C(=O)N[C@@H](C(=O)O)c2cc(O)cc(O)c2-c2cc3ccc2O)O[C@H](CO)[C@@H](O)[C@@H]1O (stereo not given in full)	9	11	30	32	41	19	11	12	> 100	100	5.2	≥ 100	19	4.9	10	> 50	
CCCCCCCCCCCCS(=O)(=O)N[C@H]1C(=O)N[C@@H]2Cc3ccc(c(Cl)c3)Oc3cc4cc(c3O)Oc3ccc(cc3Cl)[C@@H](O[C@@H]3O[C@H](CO)[C@@H](O)[C@H](O)[C@H]3NC(C)=O)[C@H]3NC(=O)[C@H](NC(O)[C@@H]4NC(=O)[C@@H](NC2=O)c2cc(O)cc(c2)Oc2cc1ccc2O)c1ccc(O)c(c1)-c1c(O)cc(O)cc1[C@H](C(=O)O)NC3=O (stereo not given in full)	0.4	0.8	> 100	1.6	< 0.8	< 0.8	< 0.8	< 0.8	4.5	4	1.8	20	13	2.8	4.7	50	
CCCCCCCCSC1=C(SCCCCCCCC)C(=O)N(Cc2cn(C3C(=O)N[C@@H]4Cc5ccc(c(Cl)c5)Oc5cc6cc(c5O)Oc5ccc(cc5Cl)[C@@H](O[C@@H]5O[C@H](CO)[C@@H](O)[C@H](O)[C@H]5NC(C)=O)[C@H]5NC(=O)[C@H](NC(O)[C@@H]6NC(=O)[C@@H](NC4=O)c4cc(O)cc(c4)Oc4cc3ccc4O)c3ccc(O)c(c3)-c3c(O)cc(O)cc3[C@H](C(=O)O)NC5=O)nn2)C1=O (stereo not given in full)	9.2	12	4.4	3.4	8.9	6.3	6.7	7.2	49	73							selectivity ratio [15]: 10; selectivity ratio [16]: 10; selectivity ratio [17]: 10; selectivity ratio [18]: 10; selectivity ratio [19]: 10
